Data reported in ChEMBL document CHEMBL4118104, “Design, Synthesis, and Evaluation of Orally Bioavailable Quinoline-Indole Derivatives as Innovative Multitarget-Directed Ligands: Promotion of Cell Proliferation in the Adult Murine Hippocampus for the Treatment of Alzheimer's Disease” (J Med Chem, 2018).
Calls of active or inactive are those of the source. No cut-off for these calls is given here.

Tests used:
[1] = Permeability of compound at 100 ug/ml after 10 hrs by PAMPA assay; format: ADME; settings: read-out: permeability
[2] = Metabolic stability in Sprague-Dawley rat liver microsomes assessed as metabolic rate constant at 100 uM up to 180 mins by HPLC-UV analysis; settings: 3 h
[3] = Half life in Sprague-Dawley rat liver microsomes at 100 uM up to 180 mins by HPLC-UV analysis; settings: microsomes
PC-12 [4] = test: Cytotoxicity against rat undifferentiated PC12 cells at 0.5 to 50 uM after 72 hrs by MTT assay; format: cell-based; settings: pc-12, 72 h
SH-SY5Y = test: Neuroprotective activity against t-BuOOH-induced oxidative stress in human SH-SY5Y cells assessed as inhibition ROS accumulation pre-incubated for 24 hrs before t-BuOOH challnge for 30 mins by DCFH-DA probe based fluorescence assay; format: functional, cell-based
Method in brief: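 SH-SY5Y cells; test agents at 1–0.01 µM, oxidative stress induced by tert-butyl hydroperoxide; intracellular ROS read by DCFH-DA fluorescence; at least three independent experiments in sextuplicate; EC50 derived.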

PC-12 [5] = test: Induction of rat PC12 cell proliferation at 0.5 to 50 uM after 72 hrs by microscopic analysis; format: functional, cell-based
Method in brief: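 Undifferentiated PC12 cells cultured 72 h with compound at 0.5–50 µM (images at 10 µM) or with NGF 50 ng/ml, then examined under a digital microscope.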

## Oc1cccc2ccc(-c3cc4ccccc4[nH]3)nc12
[1]
  Papp at 10 h, 100 ug/ml: 8 ×10⁻⁶ cm/s

## COc1cc2c(cc1OC)C(=O)C(CC1CCN(Cc3ccccc3)CC1)C2 (stereo not drawn) [DONEPEZIL]
[2]
  K: 0.00889 min⁻¹
[3]
  half-life at 3 h, 100 µM: 1.3 h

## C[C@]12CC[C@H]3[C@@H](CCC4=CC(=O)CC[C@@]43C)[C@@H]1CC[C@@H]2O [TESTOSTERONE]
[2]
  K: 0.3132 min⁻¹

## Oc1cccc2ccc(-c3cc4ccc5c(c4[nH]3)OCO5)nc12
PC-12 [4]
  Activity: Non-Toxic
SH-SY5Y
  EC50: 260 nM
[1]
  Papp at 10 h, 100 ug/ml: 5.9 ×10⁻⁶ cm/s

## CN(C)CCCN1c2ccccc2Sc2ccc(Cl)cc21 [CHLORPROMAZINE]
[1]
  Papp at 10 h, 100 ug/ml: 5.9 ×10⁻⁶ cm/s

## Oc1ccc2[nH]c(-c3cc(Cl)c(O)c4ncccc34)cc2c1
PC-12 [4]
  Activity: Toxic
[1]
  Papp at 10 h, 100 ug/ml: 6.8 ×10⁻⁶ cm/s

## Oc1c(Cl)cc(Cl)c2ccc(-c3cc4cc(Cl)ccc4[nH]3)nc12
PC-12 [4]
  Activity: Non-Toxic
SH-SY5Y
  EC50: 820 nM
[1]
  Papp at 10 h, 100 ug/ml: 5.6 ×10⁻⁶ cm/s

## Oc1ccc2[nH]c(-c3ccc4cccc(O)c4n3)cc2c1
PC-12 [4]
  Activity: Toxic
[1]
  Papp at 10 h, 100 ug/ml: 14.8 ×10⁻⁶ cm/s

## COc1cc2[nH]c(-c3ccc4cccc(O)c4n3)cc2cc1O
[1]
  Papp at 10 h, 100 ug/ml: 12.1 ×10⁻⁶ cm/s

## Oc1ccc2[nH]c(-c3ccc(O)c4ncccc34)cc2c1
PC-12 [4]
  Activity: Toxic
[1]
  Papp at 10 h, 100 ug/ml: 9.1 ×10⁻⁶ cm/s

## Oc1ccc2[nH]c(-c3ccc4c(Cl)cc(Cl)c(O)c4n3)cc2c1
PC-12 [4]
  Activity: Non-Toxic
SH-SY5Y
  EC50: 100 nM
[1]
  Papp at 10 h, 100 ug/ml: 10.2 ×10⁻⁶ cm/s

## COc1cc2[nH]c(-c3ccc4c(Cl)cc(Cl)c(O)c4n3)cc2cc1O
[1]
  Papp at 10 h, 100 ug/ml: 8.4 ×10⁻⁶ cm/s
PC-12 [5]
  Activity: inactive
